# Reference: ChEMBL document CHEMBL1131034, “Synthesis and pharmacological characterization of novel 6-fluorochroman derivatives as potential 5-HT1A receptor antagonists” (J Med Chem, 1998)
# pKi: −log10 of the molar value.
# Tests used:
# [1] = tested on: Rattus norvegicus; experiment: in vivo antagonist activity was measured as forepaw treading(FT) in a behavioral response test in reserpinized rats at 3 mg/kg(sc) dose; type: functional
# Outline: (§1)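 Male Wistar rats given reserpine 18 h beforehand. Test compound or vehicle given sc; 15 min later 8-OH-DPAT 0.25 mg/kg sc. Forepaw treading and flat body posture scored on a ranked intensity scale every 3 min for 15 min, starting 3 min after 8-OH-DPAT. Doses as free base; mean ± SEM, Mann–Whitney U-test against vehicle controls.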
# [2] = tested on: Rattus norvegicus; experiment: in vivo antagonist activity was measured as forepaw treading(FT) in a behavioral response test in reserpinized rats upon subcutaneous administration; type: functional; outline: as §1
# [3] = tested on: Rattus norvegicus; experiment: in vivo antagonist activity was measured as flat body posture (FBP) in a behavioral response test in reserpinized rats at 1 mg/kg(sc) dose; type: functional; outline: as §1
# [4] = tested on: Rattus norvegicus; experiment: in vivo antagonist activity was measured as flat body posture (FBP) in a behavioral response test in reserpinized rats at 3 mg/kg(sc) dose; type: functional; outline: as §1
# [5] = tested on: Rattus norvegicus; experiment: in vivo antagonist activity was measured as flat body posture (FBP) in a behavioral response test in reserpinized rats upon subcutaneous administration; type: functional; outline: as §1
# [6] = tested on: Rattus norvegicus; experiment: in vivo antagonist activity was measured as forepaw treading(FT) in a behavioral response test in reserpinized rats at 1 mg/kg(sc) dose; type: functional; outline: as §1
# [7] = biological target: Serotonin 1a (5-HT1a) receptor/Adrenergic receptor alpha-1 (Rattus norvegicus) (UniProt P15823+P23944+P43140+P19327); experiment: Selectivity for 5-HT1A receptor of rat hippocampus and alpha-1 adrenergic receptor of rat cortex.; type: tissue-based
# [8] = biological target: T1, 5-hydroxytryptamine receptor 1A (Homo sapiens) (UniProt P08908); experiment: Antagonist activity against CHO cells expressing the human 5-hydroxytryptamine 1A receptor in a forskolin stimulated adenylate cyclase (FSC) assay.; type: functional, cell-based
# T1 sequence (whole entry): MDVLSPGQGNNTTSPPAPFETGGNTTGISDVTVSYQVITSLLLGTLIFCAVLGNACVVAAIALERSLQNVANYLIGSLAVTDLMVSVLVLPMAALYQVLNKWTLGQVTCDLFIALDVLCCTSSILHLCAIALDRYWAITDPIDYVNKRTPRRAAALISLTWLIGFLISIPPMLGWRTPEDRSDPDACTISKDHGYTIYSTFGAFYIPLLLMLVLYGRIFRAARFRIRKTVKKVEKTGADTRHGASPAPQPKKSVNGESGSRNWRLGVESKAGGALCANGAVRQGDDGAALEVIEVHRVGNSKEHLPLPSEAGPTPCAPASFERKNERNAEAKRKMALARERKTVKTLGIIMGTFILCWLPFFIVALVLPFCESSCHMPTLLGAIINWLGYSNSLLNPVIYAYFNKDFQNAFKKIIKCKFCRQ
# [9] = biological target: T2, 5-hydroxytryptamine receptor 1A (Rattus norvegicus, UniProt P19327); experiment: Binding affinity against 5-hydroxytryptamine 1A receptor on rat hippocampus using [3H]8-OH-DPAT as radioligand.; type: tissue-based
# T2 sequence (P19327 whole entry): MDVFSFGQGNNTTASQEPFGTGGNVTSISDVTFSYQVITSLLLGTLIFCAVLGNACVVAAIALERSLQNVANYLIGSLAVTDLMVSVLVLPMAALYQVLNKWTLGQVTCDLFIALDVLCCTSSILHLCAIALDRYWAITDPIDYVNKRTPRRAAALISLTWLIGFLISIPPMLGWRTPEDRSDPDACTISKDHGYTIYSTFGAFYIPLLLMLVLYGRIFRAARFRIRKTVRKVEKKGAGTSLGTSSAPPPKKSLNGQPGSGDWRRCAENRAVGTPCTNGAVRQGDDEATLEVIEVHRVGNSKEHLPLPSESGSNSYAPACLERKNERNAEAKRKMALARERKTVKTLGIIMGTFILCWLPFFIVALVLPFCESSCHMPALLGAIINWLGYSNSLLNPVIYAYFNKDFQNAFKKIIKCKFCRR
# [10] = biological target: T3, Adrenergic receptor alpha-1 (Rattus norvegicus, UniProt P15823+P23944+P43140); experiment: Binding affinity against alpha-1 adrenergic receptor on rat cortex using [3H]-prazosin as radioligand.; type: tissue-based, Brain
# T3 sequence (P15823 whole entry): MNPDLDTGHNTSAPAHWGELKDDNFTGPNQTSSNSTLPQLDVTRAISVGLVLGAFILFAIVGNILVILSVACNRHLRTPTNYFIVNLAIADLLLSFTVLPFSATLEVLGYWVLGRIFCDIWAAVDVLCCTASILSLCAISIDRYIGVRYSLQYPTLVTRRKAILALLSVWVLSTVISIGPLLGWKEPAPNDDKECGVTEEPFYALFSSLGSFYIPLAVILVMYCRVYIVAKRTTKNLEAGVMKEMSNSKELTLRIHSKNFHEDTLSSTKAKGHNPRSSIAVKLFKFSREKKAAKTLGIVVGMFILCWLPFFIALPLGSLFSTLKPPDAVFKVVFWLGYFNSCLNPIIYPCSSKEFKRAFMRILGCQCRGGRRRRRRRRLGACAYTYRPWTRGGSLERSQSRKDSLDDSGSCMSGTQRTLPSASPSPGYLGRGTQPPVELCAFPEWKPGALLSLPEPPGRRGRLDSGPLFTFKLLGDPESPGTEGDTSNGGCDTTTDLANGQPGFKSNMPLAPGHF
# T3 sequence (P23944 whole entry): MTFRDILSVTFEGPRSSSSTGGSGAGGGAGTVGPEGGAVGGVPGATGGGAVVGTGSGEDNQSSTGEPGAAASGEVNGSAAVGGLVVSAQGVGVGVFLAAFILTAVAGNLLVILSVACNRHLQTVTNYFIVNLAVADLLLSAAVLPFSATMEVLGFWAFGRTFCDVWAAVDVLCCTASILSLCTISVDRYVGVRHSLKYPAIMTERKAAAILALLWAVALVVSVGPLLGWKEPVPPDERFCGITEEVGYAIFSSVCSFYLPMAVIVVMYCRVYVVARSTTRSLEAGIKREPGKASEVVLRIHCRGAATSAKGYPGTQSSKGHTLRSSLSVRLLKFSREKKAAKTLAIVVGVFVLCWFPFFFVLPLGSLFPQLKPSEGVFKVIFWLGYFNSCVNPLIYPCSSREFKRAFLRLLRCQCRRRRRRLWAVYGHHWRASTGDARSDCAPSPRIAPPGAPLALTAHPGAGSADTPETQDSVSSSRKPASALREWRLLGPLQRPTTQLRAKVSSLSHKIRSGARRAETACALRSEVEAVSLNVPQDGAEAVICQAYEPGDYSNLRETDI
# T3 sequence (P43140 whole entry): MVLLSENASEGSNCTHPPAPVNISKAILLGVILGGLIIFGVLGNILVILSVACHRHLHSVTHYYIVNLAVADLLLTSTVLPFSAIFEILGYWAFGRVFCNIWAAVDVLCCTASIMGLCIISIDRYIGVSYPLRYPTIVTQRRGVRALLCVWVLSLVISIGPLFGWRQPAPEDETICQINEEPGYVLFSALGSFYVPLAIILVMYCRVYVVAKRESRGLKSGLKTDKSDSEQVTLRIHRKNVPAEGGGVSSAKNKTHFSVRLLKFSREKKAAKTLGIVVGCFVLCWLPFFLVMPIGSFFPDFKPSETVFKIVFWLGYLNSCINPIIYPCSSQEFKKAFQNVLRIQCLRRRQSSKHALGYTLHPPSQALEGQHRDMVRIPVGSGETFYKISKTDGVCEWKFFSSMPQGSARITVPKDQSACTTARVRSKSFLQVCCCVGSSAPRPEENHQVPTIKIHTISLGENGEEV
# [11] = biological target: D(2) dopamine receptor (Rattus norvegicus, UniProt P61169); experiment: Binding affinity against dopamine receptor D2 on rat striatum using [3H]spiperone as radioligand.; type: tissue-based
# [12] = tested on: Rattus norvegicus; experiment: In vivo antagonist activity was measured as forepaw treading(FT) in a behavioral response test in reserpinized rats upon subcutaneous administration; type: functional
# Outline: (§2)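 Male Wistar rats given reserpine 18 h before use. Test compound or vehicle given 15 min before 8-OH-DPAT (0.25 mg/kg sc). Starting 3 min after agonist, forepaw treading and flat body posture scored every 3 min for 15 min on a ranked intensity scale. Doses expressed as free base. Mean ± SEM; Mann–Whitney U-test against vehicle control.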
# [13] = tested on: Rattus norvegicus; experiment: In vivo antagonist activity was measured as flat body posture (FBP) in a behavioral response test in reserpinized rats at 1 mg/kg(sc) dose.; type: functional; outline: as §2
# [14] = tested on: Rattus norvegicus; experiment: In vivo antagonist activity was measured as flat body posture (FBP) in a behavioral response test in reserpinized rats at 3 mg/kg(sc) dose.; type: functional; outline: as §2
# [15] = tested on: Rattus norvegicus; experiment: In vivo antagonist activity was measured as flat body posture (FBP) in a behavioral response test in reserpinized rats upon subcutaneous administration; type: functional; outline: as §2
# [16] = tested on: Rattus norvegicus; experiment: In vivo antagonist activity was measured as forepaw treading(FT) in a behavioral response test in reserpinized rats at 1 mg/kg(sc) dose.; type: functional; outline: as §2
# [17] = tested on: Rattus norvegicus; experiment: In vivo antagonist activity was measured as forepaw treading(FT) in a behavioral response test in reserpinized rats at 3 mg/kg(sc) dose.; type: functional; outline: as §2
# [18] = Binding affinity (Ki) ratio of D2 receptor of rat striatum and 5-HT1A receptor of rat hippocampus.; type: tissue-based
# D(2) dopamine receptor, sequence (P61169 whole entry): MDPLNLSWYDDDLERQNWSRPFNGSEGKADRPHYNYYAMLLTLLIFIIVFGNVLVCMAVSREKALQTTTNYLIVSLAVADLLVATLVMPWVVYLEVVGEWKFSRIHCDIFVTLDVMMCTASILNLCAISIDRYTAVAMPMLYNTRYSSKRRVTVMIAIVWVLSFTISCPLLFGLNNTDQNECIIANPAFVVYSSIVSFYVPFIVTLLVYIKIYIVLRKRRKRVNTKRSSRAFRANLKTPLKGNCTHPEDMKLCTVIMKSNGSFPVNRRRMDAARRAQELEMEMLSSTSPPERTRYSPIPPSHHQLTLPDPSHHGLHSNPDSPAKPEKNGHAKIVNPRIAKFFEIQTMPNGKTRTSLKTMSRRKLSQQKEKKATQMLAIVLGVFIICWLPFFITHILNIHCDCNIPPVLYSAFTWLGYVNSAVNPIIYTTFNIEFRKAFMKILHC
Structure (SMILES),Behavior score [1],Behavior score [2],Behavior score [3],Behavior score [4],Behavior score [5],Behavior score [6],Selectivity [7],FSC recovery [8],pKi [9],Ki [10],pKi [11],Behavior score [12],Behavior score [13],Behavior score [14],Behavior score [15],Behavior score [16],Behavior score [17],Ratio [18]
CCCN(CCC)[C@H]1CCc2c(F)ccc(O)c2C1,0.5,9.9,3.5,1.8,12.6,1.3,130,,,,,,,,,,,
O=C1CCOc2c(OCCNCCCCc3ccc4c(c3)CCO4)cc(F)cc21,,,,,,,40,68%,8.38,0.169 µM,7.30,10.1,6.8,3.8,12.3,4,1.2,12
COc1ccc(CCCCNCCOc2cc(F)cc3c2OCCC3O)cc1 (stereo in doubt; 34),,,,,,,,,9.15,0.0104 µM,9.14,8.6,6.8,4,12.4,3.3,1.8,
COc1ccc(CCCCNCCOc2cc(F)cc3c2OCCC3)cc1,,,,,,,12,121%,,,,8.8,3.8,3,11.5,1.8,0.5,1.2
O=C1CCOc2c(OCCNCCCCc3ccc4c(c3)OCO4)cc(F)cc21,,,,,,,78,55%,8.57,0.209 µM,7.38,7.8,5.3,3,9.7,3,1.5,16
COc1ccc(CCCCNCCOc2cc(F)cc3c2OCC=C3)cc1,,,,,,,52,109%,9.80,0.00831 µM,9.54,11.8,3.7,2.8,11.8,1.3,0,1.8
O=C1CCOc2c(OCCNCCCCc3ccc4c(c3)OCCO4)cc(F)cc21,,,,,,,120,65%,8.59,0.303 µM,7.60,7.7,,8.5,11,,5.8,9.7
COc1ccc(CCCCNCCOc2cc(F)cc3c2OCC/C3=N/O)cc1,,,,,,,7.5,83%,7.56,0.207 µM,7.93,,,,,,,0.42
COc1ccc(CCCCNCCOc2cc(F)cc3c2OCCC3=O)cc1,,,,,,,66,59%,8.51,0.203 µM,7.21,10.2,6,2.3,11.3,3.8,1.3,20
